We go through 1 substance from publication PMC4120251 (Journal of Alzheimer's disease : JAD, 2013).

The subject of series [1] is Iba-1 activated microglia. Nature of the series: Activated microglia by Iba-1 immunostaining. The series is classed as in vivo. As to conditions: APP/PS1ΔE9 mice, 50 μg/mouse RO 3 times a week for 6 weeks, n = 8. The procedure, abridged: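 Right hemisphere fixed in buffered formaldehyde after saline perfusion under ketamine/xylazine. Free-floating 30 μm sections were stained with rabbit polyclonal anti-Iba-1 (1:250) and a Vectastain rabbit IgG kit. Four coronal sections per brain were imaged and converted to grayscale. Iba-1-positive area was measured over cortex and hippocampus and expressed as burden (% stained surface of total area). Mice were 4-month-old males.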

The nature of series [2]: Tissue bioavailability: 14C-labeled peptide in brain. Format: in vivo, mouse. As to conditions: 14C-labeled peptide via tail vein, brain at 6 h.
A further series concerns TNF-α. Kind of series: TNF-α ELISA in TBS soluble brain homogenate. To be noted: APP/PS1ΔE9 mice, 50 μg/mouse RO 3 times a week for 6 weeks, p < 0.05. Format: in vivo. The method in brief: (§1)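 Saline-perfused cortex and hippocampus were homogenized in 15 volumes of ice-cold TBS (pH 7.4) with protease inhibitors. Homogenate was spun at 20,000g for 20 min at 4°C, and the supernatant (TBS-soluble fraction) was assayed with a commercial sandwich ELISA following the kit protocol. Values were normalized to total protein (BCA). Mice were 4-month-old males; controls received an equal volume of saline.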

In a further series the test system is IL-6. Kind of series: IL-6 ELISA in TBS soluble brain homogenate. Format: in vivo. As to conditions: APP/PS1ΔE9 mice, 50 μg/mouse RO 3 times a week for 6 weeks, p < 0.05. The method in brief: as §1
For series [3] the following is noted: in vivo; cited from earlier work.
Series [4] relates to U251 astrocytes. Kind of series: Secretion of ApoE, human ApoE ELISA of media. The series is classed as cell-based. As to conditions: no ox-PAPC or oAβ42, ApoE in media by ELISA, n = 6.
Series [5] in a line: Plasma total cholesterol in APP/PS1ΔE9 mice. The series is classed as in vivo, mouse. To be noted: peptide group before treatment, mean ± SEM, n = 8. The method in brief:
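Plasma total cholesterol was determined colorimetrically with Infinity cholesterol reagent at baseline and after 6 weeks of treatment. Mice were 4-month-old male transgenics.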

Series [6] deals with U251 astrocytes. Nature of the series: Cell viability, MTT assay. As to conditions: U251 cells, 0 to 10 μg/ml, 24 h, n = 4. Format: cell-based, human. The method in brief: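 U251-MG astroglioma cells were grown in DMEM/Ham's F-12 with 10 mM HEPES, 2 mM L-glutamine, penicillin/streptomycin and 10% FBS. Cells were exposed to test compound for 24 h, and viability was read by MTT reduction using a TOX-1 kit.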

Series [7] is classed as in vivo, mouse. To be noted: ApoE null mice.

Read-outs that look alike come from different tables or passages of the source.

With “Ac-LRKLRKRLLRDWLKAFYDKVAEKLKEAF-NH2 [Ac-hE18A-NH2]”, in series [1], the “reduction in the amount of activated microglia (Iba-1 staining)” value was determined as 13%. The “number of Iba-1 immunopositive activated microglia versus saline” value in [1] (p < 0.05) was “significantly reduced”. The “peptide crossing BBB, fraction of the injected dose” value in series [2] is on record as 0.13 % of the injected dose. The “TNF-α level in TBS soluble fraction of brain homogenate versus control” value in the series with TNF-α is listed as “decreased significantly”. In addition, the “IL-6 level in TBS soluble fraction of brain homogenate versus control” value in the series on IL-6 is “decreased significantly”. In [3], the “half-life in plasma, rapid phase” value was 1.6 min. For the same substance, in series [3], the “half-life in plasma, slow phase” value was 96.6 min. Moreover, the “enhancement of ApoE secretion by peptide by itself” value in the series with U251 astrocytes [4] is recorded as “about 25%”. In [5], the “plasma cholesterol at baseline” value stood at 165.3 ± 10.3 mg/dL. The “toxicity (cell viability) compared to control” value with U251 astrocytes [6] was “no toxicity”. For the same substance, the “change in plasma cholesterol levels compared to baseline” value in series [7] (retro-orbital (RO), 5 min) stood at 52 ± 3%; in series [7] (retro-orbital (RO), 5 h) it was 17.2 ± 2%; in [7] (tail vein, 5 min), 52 ± 4%; in [7] (tail vein, 5 h), 14 ± 1%.
